Source: PubChem (several laboratories)
Compounds with a hit are over-represented: about 2.3% of the library has one in this group of screens.
ROMK mod: human ROMK K+ channel modulation, primary screen. P48048. Tet-inducible ROMK, thallium flux fluorescence; actives lie on both sides. B-score at 10 µM. hit rate 2% among 130,000;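 active = signal ratio slope over the read window, or its plate-corrected B-score, at least 3 SD from the plate mean, either direction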;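 note: B-score of the F/F0 ratio slope over 7 to 12 s after thallium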
ABCG2 block: inhibitors of human ABCG2 transporter, ABCB1 counter-screen. IgMXP3 cells, JC-1 efflux, flow cytometry. inhibition, % at 6.6 µM. hit rate 0.1% among 190,000;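 active = inhibition above 80%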
Target sequence (Q9UNQ0 whole entry, looked up): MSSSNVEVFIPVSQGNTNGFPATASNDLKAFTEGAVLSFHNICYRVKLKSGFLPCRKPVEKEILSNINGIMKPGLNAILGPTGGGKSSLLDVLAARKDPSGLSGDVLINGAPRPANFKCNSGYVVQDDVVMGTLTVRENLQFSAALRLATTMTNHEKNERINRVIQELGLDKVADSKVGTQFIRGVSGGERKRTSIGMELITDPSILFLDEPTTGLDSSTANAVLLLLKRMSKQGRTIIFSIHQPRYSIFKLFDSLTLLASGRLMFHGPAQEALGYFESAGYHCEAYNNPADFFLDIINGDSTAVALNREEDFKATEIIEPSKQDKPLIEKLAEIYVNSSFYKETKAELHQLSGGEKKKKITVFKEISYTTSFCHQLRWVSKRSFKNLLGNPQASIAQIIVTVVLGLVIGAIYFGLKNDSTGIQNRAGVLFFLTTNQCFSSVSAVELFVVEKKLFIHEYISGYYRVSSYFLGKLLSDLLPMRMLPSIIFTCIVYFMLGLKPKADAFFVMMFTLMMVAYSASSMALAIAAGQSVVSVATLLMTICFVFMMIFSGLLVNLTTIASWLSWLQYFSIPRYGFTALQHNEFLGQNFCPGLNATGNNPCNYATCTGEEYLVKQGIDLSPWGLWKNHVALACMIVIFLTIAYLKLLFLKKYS
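Test system: ABCG2 IgMXP3 and barcoded ABCB1 CCRF-Adr cell mix; Schedule: cells with compound and JC-1, 10 min at 25 °C, rotating, no wash; Technique: flow cytometry of retained JC-1 fluorescence; Measure: % inhibition of efflux relative to nicardipine and DMSO; Controls: nicardipine high and DMSO low controls.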
Insulin prom up: MIN6 insulin promoter up-regulation. z-score at 5 µM. MIN6 insulin promoter-GFP reporter, high-content imaging; hits give high values. hit rate 0.3% among 190,000. AID 1625;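 active = z-score above 3 at 5 µM with at least 500 cells counted in the well; inconclusive = wells under 500 cells, flagged as cytotoxic or low count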
ABCB1 inh: blocks JC-1 efflux by human ABCB1 transporter | P08183 | inhibition, % at 6.6 µM | CCRF-Adr cells, flow cytometry | hit rate 0.067% among 190,000 | AID 1326; in the data active = inhibition above about 40%;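 note: higher value means more JC-1 retained so stronger ABCB1 efflux block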
Autophagy HCS: modulators of autophagy. MEF GFP-LC3 puncta imaging; test concentration mostly 10 µM. calls only at 10 µM (by protocol). hit rate 0.98% among 190,000. AID 463193;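 active = percentage of spot-positive cells more than 3 SD above its plate mean, without a fluorescence outlier flag or 80% toxicity; inconclusive = no clear call, values can overlap the other calls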
sdo1 growth: sdo1-depleted yeast growth rescue. S. cerevisiae sdo1-depleted JHY4D growth rescue, OD600 30 h; hits give high values; pdr5 snq2 efflux-pump mutant strain. z-score at 10 µM. AID 817. hit rate 0.21% among 140,000;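 active = z-score above 3 at both the 24 hr and the 30 hr optical density reads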
Numbers stand for hits; n = inactive; u = inconclusive; x = no result given; + = active, no number.

SMILES	ROMK mod	ABCG2 block	Insulin prom up	ABCB1 inh	Autophagy HCS	sdo1 growth
Cc1cnc([N+](=O)[O-])n1CCOC(=O)NC(=O)c1ccccc1Cl	n	n	n	n	n	x
CN1CCN(C(=O)CN(C)S(=O)(=O)c2ccc3ccccc3c2)CC1	n	n	n	n	+	x
O=C(Nc1cccc(S(=O)(=O)N2CCCCC2)c1)c1c2c(nc3ccccc13)CCN(Cc1ccccc1)C2	x	n	x	n	+	n
COc1ccc2cc(/C(C)=N/NC(=S)Nc3cc(S(=O)(=O)N4CCOCC4)ccc3N3CCOCC3)ccc2c1	n	n	n	n	+	x
CC(C)n1c(O)c(N=NC(=O)C2COc3ccccc3O2)c2ccccc21 (stereo not drawn)	n	n	n	n	n	x
COCCN1C(=O)/C(=C/c2ccc(N3CCCC3)cc2)SC1=S	-3.5	n	x	n	+	x
N#Cc1c2c(c(-n3cnc4ccccc43)n3c1nc1ccccc13)CCC2	x	n	4.8	n	n	n
COc1cc(C2C(C#N)=C(N)Oc3cc(N)ccc32)cc(OC)c1OC (stereo not drawn)	n	n	n	n	+	n
O=C1S/C(=C\c2ccc(O)c([N+](=O)[O-])c2)C(=O)N1c1ccccc1Cl	-3.56	n	n	n	n	x
Cc1ccc(/C=C2\Oc3c(ccc(O)c3CN3CCN(C)CC3)C2=O)cc1	x	n	n	n	n	x
O=C1N/C(=N/Nc2ccccc2)S/C1=C\c1ccccc1	x	n	3.2	n	n	n
CN(C)c1ccc(C(=O)N/N=C/c2cc(Br)cc(Br)c2O)cc1	n	x	4.7	x	x	x
C/C(=N\NC(=O)c1cc(C(C)(C)C)[nH]n1)C12CC3CC(CC(C3)C1)C2	n	n	x	n	+	x
Cc1ccc(-c2nc(NC(=O)c3nn(C)cc3[N+](=O)[O-])sc2C)cc1	n	n	n	n	+	n
CCOc1cc(C2c3c(oc4cc(C)c(Cl)cc4c3=O)C(=O)N2Cc2ccco2)ccc1O (stereo not drawn)	n	n	n	n	+	n
Cc1ccc(NC(=O)Nc2c(Cl)cccc2Cl)cn1	x	x	n	x	x	x
CC(C)c1ccc(C(N)=S)cc1	n	n	n	n	n	x
CCC1=C(OC(=O)N(CC)CC)N2C(=O)OC(=NCCc3c[nH]c4ccccc34)[C@]2(Cc2ccccc2)[C@H]2C1=CC[C@H]1C(=O)NC(=O)[C@H]12	x	x	n	x	x	x
Cc1csc(C(=O)O)c1NC(=O)c1cccc([N+](=O)[O-])c1	n	n	n	n	n	x
NCC(O)(c1ccc(Cl)cc1)c1ccc(Cl)cc1	n	n	n	n	+	x
CCOP(=O)(OCC)C(Nc1ccccc1)c1cccnc1 (stereo not drawn)	n	x	n	x	x	x
CC[n+]1c(C=C2C=C(C)OC(C)=C2)sc2ccccc21	n	n	u	n	+	x
CCOC(=O)c1cc(-c2ccc(F)cc2)n(CC(=O)NC(C)CC)c1C (stereo not drawn)	n	n	n	n	n	x
COc1cc(-c2nc(CN3CCCN(C(=O)c4ccco4)CC3)c(C)o2)ccc1F	x	n	n	n	n	x
O=C(Nc1ccc(Cl)cc1)C1CCCN(S(=O)(=O)c2cnc[nH]2)C1 (stereo not drawn)	x	n	n	n	n	n
SMILES	ROMK mod	ABCG2 block	Insulin prom up	ABCB1 inh	Autophagy HCS	sdo1 growth
O=C(O)c1ccc(COc2ccccc2[N+](=O)[O-])o1	x	n	n	n	n	n
COc1ccccc1-c1nnc(NC(=O)c2ccc3c(c2)OCO3)s1	n	n	n	n	+	x
CC1=Nc2ccccc2/C1=C/c1sc(=N)n(-c2nccs2)c1O	x	n	n	n	+	n
Cc1cccc(C(=O)NC(=S)NNC(=O)COc2c(C)cccc2C)c1	2.69	n	n	n	n	n
CCc1ccc2nc3sc(C(=O)N4CCc5ccccc54)c(N)c3cc2c1	x	n	4.93	n	+	n
COc1ccc(Cn2c(O)c(C=Nc3ccc(OC)cc3)c3ccccc3c2=O)cc1	x	n	n	n	n	n
CCOC(=O)C1=C(c2ccccc2)NC(SCC(=O)Nc2cccc(C)c2)=C(C#N)C1c1ccco1 (stereo not drawn)	x	n	n	n	+	n
COc1cc(N2C(=O)CSC23C(=O)Nc2ccccc23)cc(OC)c1OC (stereo not drawn)	n	n	n	n	n	n
CCn1c(=NC(=O)c2cccc(N3C(=O)CCC3=O)c2)sc2c(OC)ccc(OC)c21	x	n	n	n	n	x
CCSc1nnc(NC(=O)c2ccc(Br)s2)s1	x	n	n	n	n	n
O=C(O)/C=C/C(=O)NNc1ncnc2ccccc12	x	x	n	x	x	x
CC(=O)NC(C)C(=O)OCC(=O)c1ccc(Cl)s1 (stereo not drawn)	x	n	n	n	n	n
CCN1C/C(=C/c2ccc(OC)c(O)c2)C(=O)/C(=C/c2ccc(OC)c(O)c2)C1	n	n	u	n	+	x
C/C(N)=C(/C#N)C(=O)CSc1nc2ccccc2c(=O)n1-c1ccc(C)c(Cl)c1	n	n	n	n	n	n
CC1=CC2=NC(=O)/C(=C\c3ccc(-c4cccc(Cl)c4)o3)C(=N)N2O1	n	n	n	n	+	n
Cc1ccc(C(=O)OCC(=O)NCc2cccs2)c(C)c1	n	n	n	n	+	x
Cc1cc(C)cc(NC(=O)Cn2c(-c3ccccc3Cl)nc3ccccc32)c1	x	n	x	n	n	n
COc1ccc(-n2nc(C(=O)c3cccs3)cc(-c3nc4ccccc4[nH]3)c2=N)cc1	x	n	x	n	+	n
CCn1c(SCC(=O)N/N=C/c2ccc(C)s2)nc2ccccc21	x	n	n	n	n	n
COc1ccc(CCNC(=O)c2cc3c(=O)n(C)c4ccccc4c3n2C)c(OC)c1	n	x	n	x	x	x
CCOC(=O)c1c(NC(C)=O)sc2c(OCC(O)CNC(C)(C)C)c(Br)ccc12 (stereo not drawn)	n	n	n	n	+	x
Cc1nc2cc(N3CCCCC3)c(NC(=O)c3ccncc3)cc2c(=O)n1Cc1ccc(Cl)cc1	n	n	x	n	+	n
CC(CN1C(C)CCCC1C)OC(=O)c1ccc(Cl)cc1Cl (stereo not drawn)	n	n	n	n	+	x
CC[C@@H]1C=C(C)C[C@H](C)C[C@H](OC)[C@H]2O[C@@](O)(C(=O)C(=O)N3CCCC[C@H]3C(=O)O[C@H](/C(C)=C/[C@@H]3CC[C@@H](O)[C@H](OC)C3)[C@H](C)[C@@H](O)CC1=O)[C@H](C)C[C@@H]2OC	-3.6	n	n	n	n	n
COc1ccc(OC)c2c1sc(=NC(=O)c1cccc(N3C(=O)CCC3=O)c1)n2C	x	n	n	n	+	n
CN(C)c1ccc(/C=C(/C#N)C(=O)NCc2ccccc2)o1	n	n	16.1	n	+	n
COc1cc(NS(=O)(=O)c2ccc(Nc3nc(-c4ccccc4)cs3)cc2)nc(OC)n1	n	n	n	n	n	n
O=C(Cn1c(NCCO)nc2ccccc21)NCC1CCCO1 (stereo not drawn)	n	n	n	n	+	x
